Values after ≈ are worked out from the molar mass of the structure shown.
Tests used:
Type in all cases: functional
Bacillus cereus = experiment: Minimum inhibitory concentration against Bacillus cereus MTCC 430
Summary of the method: (§1)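 Microbroth dilution MIC determination, with results expressed in μg/mL. Where run in triplicate, the highest MIC of the three replicates is the value reported.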

Enterococcus faecalis [1] = experiment: Minimum inhibitory concentration against Enterococcus faecalis MTCC 439; summary of the method: as §1
[2] = system: Staphylococcus epidermidis; experiment: Minimum inhibitory concentration against Staphylococcus epidermidis MTCC 155; summary of the method: as §1
Staphylococcus aureus [3] = experiment: Minimum inhibitory concentration against Staphylococcus aureus MTCC 96; summary of the method: as §1
Bacillus pumilus = experiment: Minimum inhibitory concentration against Bacillus pumilus MTCC 1607; summary of the method: as §1
Streptococcus pyogenes = experiment: Minimum inhibitory concentration against Streptococcus pyogenes MTCC 442; summary of the method: as §1
Enterococcus faecalis [4] = experiment: Minimum inhibitory concentration against Enterococcus faecalis ATCC 14506; summary of the method: as §1
Klebsiella pneumoniae = experiment: Minimum inhibitory concentration against Klebsiella pneumoniae ATCC 10031; summary of the method: as §1
Staphylococcus aureus [5] = experiment: Minimum inhibitory concentration against Staphylococcus aureus ATCC 25923; summary of the method: as §1
Staphylococcus aureus [6] = experiment: Minimum inhibitory concentration against Staphylococcus aureus ATCC 29213; summary of the method: as §1
Staphylococcus aureus [7] = experiment: Minimum inhibitory concentration against Staphylococcus aureus ATCC 14154; summary of the method: as §1

| SMILES | MIC (Bacillus cereus) [µg/mL] | MIC (Enterococcus faecalis [1]) [µg/mL] | MIC [2] [µg/mL] | MIC (Staphylococcus aureus [3]) [µg/mL] | MIC (Bacillus pumilus) [µg/mL] | MIC (Streptococcus pyogenes) [µg/mL] | MIC (Enterococcus faecalis [4]) [µg/mL] | MIC (Klebsiella pneumoniae) [µg/mL] | MIC (Staphylococcus aureus [5]) [µg/mL] | MIC (Staphylococcus aureus [6]) [µg/mL] | MIC (Staphylococcus aureus [7]) [µg/mL] |
| --- | --- | --- | --- | --- | --- | --- | --- | --- | --- | --- | --- |
| CC(=O)NC[C@H]1CN(c2ccc(N3CCN(C(=O)/C=C/c4ccc(OC(=O)C(C)(C)C)cc4)CC3)c(F)c2)C(=O)O1 | 16 (≈ 28.2 µM) | 8 (≈ 14.1 µM) | 4 (≈ 7.06 µM) | > 16 | 8 (≈ 14.1 µM) | > 16 | – | – | – | – | – |
| CSc1ccc(/C=C/C(=O)N2CCN(c3ccc(N4C[C@H](CNC(C)=O)OC4=O)cc3F)CC2)cc1 | 2 (≈ 3.9 µM) | 2 (≈ 3.9 µM) | 1 (≈ 1.95 µM) | 16 (≈ 31.2 µM) | 2 (≈ 3.9 µM) | 16 (≈ 31.2 µM) | – | – | – | – | – |
| CC(=O)NC[C@H]1CN(c2ccc(N3CCN(C(=O)/C=C/c4ccc(OC(C)=O)c(OC(C)=O)c4)CC3)c(F)c2)C(=O)O1 | 2 (≈ 3.43 µM) | 2 (≈ 3.43 µM) | 1 (≈ 1.72 µM) | 4 (≈ 6.87 µM) | 2 (≈ 3.43 µM) | 4 (≈ 6.87 µM) | – | – | – | – | – |
| CC(=O)NC[C@H]1CN(c2ccc(N3CCN(C(=O)/C=C/c4ccc([N+](=O)[O-])cc4)CC3)c(F)c2)C(=O)O1 | 1 (≈ 1.95 µM) | 4 (≈ 7.82 µM) | 4 (≈ 7.82 µM) | 4 (≈ 7.82 µM) | 2 (≈ 3.91 µM) | 1 (≈ 1.95 µM) | – | – | – | – | – |
| CC(=O)NC[C@H]1CN(c2ccc(N3CCN(C(=O)/C=C/c4ccc(F)cc4)CC3)c(F)c2)C(=O)O1 | 4 (≈ 8.26 µM) | 4 (≈ 8.26 µM) | 2 (≈ 4.13 µM) | 16 (≈ 33 µM) | 4 (≈ 8.26 µM) | 8 (≈ 16.5 µM) | – | – | – | – | – |
| C/C(S)=N/C[C@H]1CN(c2ccc(N3CCN(C(=O)/C=C/c4ccc(O)cc4)CC3)c(F)c2)C(=O)O1 | 0.25 (≈ 0.501 µM) | 1 (≈ 2.01 µM) | ≤ 0.12 | 0.25 (≈ 0.501 µM) | 0.25 (≈ 0.501 µM) | 0.5 (≈ 1 µM) | 0.25 (≈ 0.501 µM) | 4 (≈ 8.02 µM) | 0.25 (≈ 0.501 µM) | 0.5 (≈ 1 µM) | 0.5 (≈ 1 µM) |
| C/C(S)=N/C[C@H]1CN(c2ccc(N3CCN(C(=O)/C=C/c4ccc5c(c4)OCO5)CC3)c(F)c2)C(=O)O1 | 0.25 (≈ 0.475 µM) | 8 (≈ 15.2 µM) | 1 (≈ 1.9 µM) | 1 (≈ 1.9 µM) | 0.25 (≈ 0.475 µM) | 4 (≈ 7.6 µM) | 0.25 (≈ 0.475 µM) | 2 (≈ 3.8 µM) | 0.5 (≈ 0.95 µM) | 1 (≈ 1.9 µM) | 1 (≈ 1.9 µM) |
| CC(=O)NC[C@H]1CN(c2ccc(N3CCN(C(=O)/C=C/c4ccc(O)c(O)c4)CC3)c(F)c2)C(=O)O1 | 16 (≈ 32.1 µM) | 8 (≈ 16 µM) | 4 (≈ 8.02 µM) | 8 (≈ 16 µM) | 8 (≈ 16 µM) | 16 (≈ 32.1 µM) | – | – | – | – | – |
| CC(=O)NC[C@H]1CN(c2ccc(N3CCN(C(=O)/C=C/c4ccc(NC(C)=O)cc4)CC3)c(F)c2)C(=O)O1 | 4 (≈ 7.64 µM) | 4 (≈ 7.64 µM) | 4 (≈ 7.64 µM) | 8 (≈ 15.3 µM) | 8 (≈ 15.3 µM) | 8 (≈ 15.3 µM) | – | – | – | – | – |
| CC(=O)NC[C@H]1CN(c2ccc(N3CCN(C(=O)/C=C/c4ccc(F)c(F)c4)CC3)c(F)c2)C(=O)O1 | 4 (≈ 7.96 µM) | > 16 | > 16 | > 16 | 16 (≈ 31.8 µM) | 4 (≈ 7.96 µM) | – | – | – | – | – |
| CC(=O)NC[C@H]1CN(c2ccc(N3CCN(C(=O)CO)CC3)c(F)c2)C(=O)O1 [EPEREZOLID] | 2 (≈ 5.07 µM) | 4 (≈ 10.1 µM) | 1 (≈ 2.54 µM) | – | 2 (≈ 5.07 µM) | 4 (≈ 10.1 µM) | 2 (≈ 5.07 µM) | > 16 | 4 (≈ 10.1 µM) | 4 (≈ 10.1 µM) | 4 (≈ 10.1 µM) |
| CC(=O)NC[C@H]1CN(c2ccc(N3CCN(C(=O)/C=C/c4ccccc4)CC3)c(F)c2)C(=O)O1 | 1 (≈ 2.14 µM) | 2 (≈ 4.29 µM) | 0.5 (≈ 1.07 µM) | 4 (≈ 8.57 µM) | 1 (≈ 2.14 µM) | 2 (≈ 4.29 µM) | 1 (≈ 2.14 µM) | > 16 | 2 (≈ 4.29 µM) | 4 (≈ 8.57 µM) | 4 (≈ 8.57 µM) |
| CC(=O)NC[C@H]1CN(c2ccc(N3CCN(C(=O)/C=C/c4ccc5c(c4)OCO5)CC3)c(F)c2)C(=O)O1 | 1 (≈ 1.96 µM) | 1 (≈ 1.96 µM) | 1 (≈ 1.96 µM) | 2 (≈ 3.92 µM) | 1 (≈ 1.96 µM) | 2 (≈ 3.92 µM) | 2 (≈ 3.92 µM) | > 16 | 4 (≈ 7.84 µM) | 4 (≈ 7.84 µM) | 2 (≈ 3.92 µM) |
| CC(=O)NC[C@H]1CN(c2ccc(N3CCOCC3)c(F)c2)C(=O)O1 [LINEZOLID] | 2 (≈ 5.93 µM) | – | 2 (≈ 5.93 µM) | – | 1 (≈ 2.96 µM) | 0.5 (≈ 1.48 µM) | – | > 16 | – | – | – |
| CC(=O)NC[C@H]1CN(c2ccc(N3CCN(C(=O)/C=C/c4cccc(O)c4)CC3)c(F)c2)C(=O)O1 | 0.5 (≈ 1.04 µM) | 1 (≈ 2.07 µM) | 0.25 (≈ 0.518 µM) | 2 (≈ 4.14 µM) | 0.5 (≈ 1.04 µM) | 2 (≈ 4.14 µM) | 1 (≈ 2.07 µM) | > 16 | 4 (≈ 8.29 µM) | 1 (≈ 2.07 µM) | 4 (≈ 8.29 µM) |
| CC(=O)NC[C@H]1CN(c2ccc(N3CCN(C(=O)/C=C/c4ccc(OS(C)(=O)=O)cc4)CC3)c(F)c2)C(=O)O1 | 1 (≈ 1.78 µM) | 4 (≈ 7.14 µM) | 8 (≈ 14.3 µM) | 8 (≈ 14.3 µM) | 4 (≈ 7.14 µM) | 2 (≈ 3.57 µM) | – | – | – | – | – |
| CC(=O)NC[C@H]1CN(c2ccc(N3CCN(C(=O)/C=C/c4ccc(O)cc4)CC3)c(F)c2)C(=O)O1 | 0.5 (≈ 1.04 µM) | 1 (≈ 2.07 µM) | 0.25 (≈ 0.518 µM) | 2 (≈ 4.14 µM) | 1 (≈ 2.07 µM) | 2 (≈ 4.14 µM) | 2 (≈ 4.14 µM) | > 16 | 1 (≈ 2.07 µM) | 2 (≈ 4.14 µM) | 2 (≈ 4.14 µM) |
| C/C(S)=N/C[C@H]1CN(c2ccc(N3CCN(C(=O)/C=C/c4ccccc4)CC3)c(F)c2)C(=O)O1 | 0.5 (≈ 1.04 µM) | 0.5 (≈ 1.04 µM) | 0.25 (≈ 0.518 µM) | 2 (≈ 4.14 µM) | 0.5 (≈ 1.04 µM) | 0.5 (≈ 1.04 µM) | 0.5 (≈ 1.04 µM) | > 16 | 1 (≈ 2.07 µM) | 1 (≈ 2.07 µM) | 2 (≈ 4.14 µM) |
| CC(=O)NC[C@H]1CN(c2ccc(N3CCN(C(=O)/C=C/c4ccc(N)cc4)CC3)c(F)c2)C(=O)O1 | 1 (≈ 2.08 µM) | 1 (≈ 2.08 µM) | 0.5 (≈ 1.04 µM) | 1 (≈ 2.08 µM) | 1 (≈ 2.08 µM) | 2 (≈ 4.15 µM) | – | – | – | – | – |
| COc1ccc(/C=C/C(=O)N2CCN(c3ccc(N4C[C@H](CNC(C)=O)OC4=O)cc3F)CC2)cc1 | 2 (≈ 4.03 µM) | 4 (≈ 8.06 µM) | 1 (≈ 2.01 µM) | 4 (≈ 8.06 µM) | 2 (≈ 4.03 µM) | 4 (≈ 8.06 µM) | – | – | – | – | – |
| NC(=S)NC[C@H]1CN(c2ccc(N3CCN(C(=O)/C=C/c4ccccc4)CC3)c(F)c2)C(=O)O1 | 0.25 (≈ 0.517 µM) | 0.5 (≈ 1.03 µM) | 1 (≈ 2.07 µM) | 1 (≈ 2.07 µM) | 1 (≈ 2.07 µM) | 0.25 (≈ 0.517 µM) | 0.5 (≈ 1.03 µM) | 8 (≈ 16.5 µM) | 2 (≈ 4.14 µM) | 1 (≈ 2.07 µM) | 2 (≈ 4.14 µM) |
| N=C(S)NC[C@H]1CN(c2ccc(N3CCN(C(=O)/C=C/c4ccc5c(c4)OCO5)CC3)c(F)c2)C(=O)O1 | 1 (≈ 1.9 µM) | 0.25 (≈ 0.474 µM) | 0.25 (≈ 0.474 µM) | 1 (≈ 1.9 µM) | 1 (≈ 1.9 µM) | 0.5 (≈ 0.948 µM) | 0.5 (≈ 0.948 µM) | > 16 | 2 (≈ 3.79 µM) | 2 (≈ 3.79 µM) | 1 (≈ 1.9 µM) |
| C/C(S)=N/C[C@H]1CN(c2ccc(N3CCN(C(=O)/C=C/c4ccc(F)cc4)CC3)c(F)c2)C(=O)O1 | 0.5 (≈ 0.999 µM) | 0.5 (≈ 0.999 µM) | 0.5 (≈ 0.999 µM) | 1 (≈ 2 µM) | 0.5 (≈ 0.999 µM) | 2 (≈ 4 µM) | 2 (≈ 4 µM) | > 16 | 4 (≈ 7.99 µM) | 4 (≈ 7.99 µM) | 1 (≈ 2 µM) |
| CC(=O)NC[C@H]1CN(c2ccc(N3CCN(C(=O)/C=C/c4ccc(-c5ccccc5)cc4)CC3)c(F)c2)C(=O)O1 | > 16 | > 16 | > 16 | > 16 | > 16 | > 16 | – | – | – | – | – |
